pIC50: −log10 of the molar value. In brackets after ≈: the same amount, converted by molar mass.
Legend:
[1] = tested on: PC-3; assay: Cytotoxicity against human PC3 cells after 6 days by MTT assay; assay type: functional, cell-based; details: PC-3, 144 h
[2] = Cytotoxicity against human MCF7/ADR cells after 6 days by MTT assay; assay type: functional, cell-based; details: NCI/ADR-RES, 144 h
[3] = Cytotoxicity against human Hep3B cells after 6 days by MTT assay; assay type: functional, cell-based, Hep 3B2; details: 144 h
[4] = tested on: HepG2; assay: Cytotoxicity against human HepG2 cells after 6 days by MTT assay; assay type: functional, cell-based; details: HepG2, 144 h
[5] = tested on: HCT-116; assay: Cytotoxicity against human HCT116 cells after 6 days by MTT assay; assay type: functional, cell-based; details: HCT-116, 144 h
[6] = tested on: Staphylococcus; assay: Antibacterial activity against Staphylococcus albus after 18 hrs by MTT assay; assay type: functional; details: in the assay text read “by broth dilution assay” for “by MTT assay”
In short: (§1)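 Conventional broth dilution assay against a panel of nine bacterial strains including E. coli and S. albus; V. parahemolyticus also used as pathogenic test organism.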

[7] = tested on: Porcine reproductive and respiratory syndrome virus; assay: Antiviral activity against Porcine reproductive and respiratory syndrome virus infected in CRL11171 cells assessed as inhibition of viral replication by RT-PCR analysis; assay type: functional, cell-based
[8] = tested on: Vibrio parahaemolyticus; assay: Antibacterial activity against Vibrio parahaemolyticus after 18 hrs by MTT assay; assay type: functional; details: in the assay text read “by broth dilution assay” for “by MTT assay”; in short: as §1
[9] = tested on: Escherichia coli; assay: Antibacterial activity against Escherichia coli after 18 hrs by MTT assay; assay type: functional; details: in the assay text read “by broth dilution assay” for “by MTT assay”; in short: as §1

MIC [6] [µM]	pIC50 [7]	MIC [9] [µM]	Compound	pIC50 [1]	pIC50 [2]	pIC50 [3]	pIC50 [4]	pIC50 [5]	MIC [8] [µM]
–	–	–	COc1cc(O)c2c(c1)[C@H](O)[C@H]1C[C@](C)(O)[C@H](O)C[C@@H]1C2=O [TETRAHYDROALTERSOLANOL B]	< 4.00	< 4.00	< 4.00	< 4.00	< 4.00	–
> 20	4.41	2.5 (≈ 1.55 µg/mL)	COc1cc(O)c2c(c1)C(=O)c1cc(C)c(O)c(-c3c(OC)cc4c(c3O)C(=O)C3=C(C4=O)[C@@H](O)[C@](C)(O)[C@H](O)[C@H]3O)c1C2=O [ALTERPORRIOL C]	4.57	4.01	4.29	4.28	4.62	2.5 (≈ 1.55 µg/mL)
–	–	–	COc1cc(O)c2c(c1)[C@H](O)[C@H]1C[C@](C)(O)[C@@H](O)C[C@@H]1C2=O (relative stereo) [TETRAHYDROALTERSOLANOL E]	< 4.00	< 4.00	< 4.00	< 4.00	< 4.00	–
–	–	–	COc1cc(O)c2c(c1)[C@H](O)[C@@H]1[C@H](C[C@@H](O)[C@@](C)(O)[C@@H]1O)C2=O [ALTERSOLANOL L]	< 4.00	< 4.00	< 4.00	< 4.00	< 4.00	–
12 (≈ 3.84 µg/mL)	–	0.62 (≈ 0.199 µg/mL)	COc1cc(O)c2c(c1)C(=O)C1=C(C[C@@H](O)[C@@](C)(O)[C@@H]1O)C2=O [ALTERSOLANOL C]	5.12	5.49	5.09	5.05	5.66	1.25 (≈ 0.4 µg/mL)
–	–	–	COc1cc(O)c2c(c1)[C@H](O)[C@H]1C[C@](C)(O)[C@H](OC(C)=O)C[C@@H]1C2=O	< 4.00	< 4.00	< 4.00	< 4.00	< 4.00	–
–	–	–	COc1cc(O)c2c(c1)[C@H](O)[C@@H]1C[C@](C)(O)[C@H](O)C[C@H]1C2=O (relative stereo)	< 4.00	< 4.00	< 4.00	< 4.00	< 4.00	–
15 (≈ 4.26 µg/mL)	–	2.3 (≈ 0.654 µg/mL)	COc1cc(O)c2c(c1)C(=O)c1cc(C)c(O)cc1C2=O [MACROSPORIN]	–	–	–	–	–	5 (≈ 1.42 µg/mL)
–	–	–	COc1cc(O)c2c(c1)C(=O)C1=C(C[C@@H](O)[C@@](C)(O)C1)C2=O [ALTERSOLANOL B]	< 4.00	< 4.00	< 4.00	< 4.00	< 4.00	–
–	–	–	COc1cc(O)c2c(c1)[C@H](O)[C@@H]1C(=C[C@@H](O)[C@@](C)(O)[C@@H]1O)C2=O (relative stereo)	< 4.00	< 4.00	< 4.00	< 4.00	< 4.00	–
–	4.66	–	COc1cc(O)c2c(c1)C(=O)c1cc(C)c(O)c(-c3c(OC)cc4c(c3O)C(=O)c3cc(O)c(C)cc3C4=O)c1C2=O [ALTERPORRIOL Q]	–	–	–	–	–	–
0.31 (≈ 0.103 µg/mL)	–	0.62 (≈ 0.205 µg/mL)	O=C(O)c1cn(C2CC2)c2cc(N3CCNCC3)c(F)cc2c1=O [CIPROFLOXACIN]	–	–	–	–	–	0.16 (≈ 0.053 µg/mL)
–	–	–	COc1cc(O)c2c(c1)C(=O)c1cc(C)c(O)c(-c3c(OC)cc4c(c3O)C(=O)C3=C(C4=O)[C@@H](O)[C@](C)(O)[C@H](O)C3)c1C2=O [ALTERPORRIOL P]	5.19	4.64	4.68	4.70	5.07	–
–	–	–	COc1cccc2c1C(=O)c1c(O)c3c(c(O)c1C2=O)C[C@@](O)(C(=O)CO)C[C@@H]3O[C@H]1C[C@H](N)[C@@H](O)[C@H](C)O1 [EPIRUBICIN]	6.34	5.78	6.02	5.78	6.09	–
–	4.19	–	COc1cc(O)c2c(c1)[C@@H](O)[C@H]1C[C@](C)(O)[C@H](O)C[C@@H]1C2=O (relative stereo) [TETRAHYDROALTERSOLANOL C]	< 4.00	< 4.00	< 4.00	< 4.00	< 4.00	–
–	–	–	COc1cc(O)c2c(c1)[C@H](O)[C@@H]1[C@@H](C2=O)[C@H](O)[C@@H](O)[C@@](C)(O)[C@@H]1O [AMPELANOL]	< 4.00	< 4.00	< 4.00	< 4.00	< 4.00	–
